Only some compounds are listed: those with a hit (about 2.9% of all), similar ones and a draw of the others.
S100A4 inh HTS: inhibitors of S100A4-myosin IIA peptide binding, primary screen, biochemical, fluorescence polarization, TAMRA-MyoIIA peptide | Protein S100-A4 (Homo sapiens), P26447 | inhibition, % at 10.7 µM | actives 0.14% (n = 360,000);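 active = mean inhibition of at least 70% across replicates, with every replicate also reaching that level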
Target sequence (P26447 whole entry, looked up): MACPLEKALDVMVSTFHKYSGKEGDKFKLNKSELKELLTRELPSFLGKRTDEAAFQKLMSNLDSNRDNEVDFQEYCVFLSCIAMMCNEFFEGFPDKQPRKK
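Material: human S100A4 monomer with TAMRA-labelled myosin IIA peptide; buffer or medium: HEPES pH 7.2 with CaCl2, KCl, NaCl, DTT, Triton; compound dosing: one concentration per compound; schedule: 5 min incubation before reading; benchmarks: neutral control DMSO, positive control TFP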
DENV2 CPE: inhibitors of DENV2 cytopathic effect, primary screen, cell-based, plate reader, single concentration | DENV2-infected cells, cytopathic effect rescue | CPE inhibition, % at 9.99 µM | actives 1.7% (n = 350,000) | AID 651640, 2012; in the data active = CPE inhibition above about 20%, passing the limit was not always enough; tested in BHK-21 cells;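 also: 0% = median of neutral control wells and 100% = median of positive control wells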
SIRT5 block: SIRT5 desuccinylase inhibitors, primary screen, biochemical, fluorescence imaging, single point, set 5; inhibition, % at 15 µM; NAD-dependent protein deacylase sirtuin-5, mitochondrial (Homo sapiens), Q9NXA8; AID 652115, 2013; actives 1.1% (n = 330,000); Purified SirT5, succinyl-peptide AMC, trypsin-coupled fluorescence; in the data active = inhibition above about 15%
Target sequence (Q9NXA8 whole entry, looked up): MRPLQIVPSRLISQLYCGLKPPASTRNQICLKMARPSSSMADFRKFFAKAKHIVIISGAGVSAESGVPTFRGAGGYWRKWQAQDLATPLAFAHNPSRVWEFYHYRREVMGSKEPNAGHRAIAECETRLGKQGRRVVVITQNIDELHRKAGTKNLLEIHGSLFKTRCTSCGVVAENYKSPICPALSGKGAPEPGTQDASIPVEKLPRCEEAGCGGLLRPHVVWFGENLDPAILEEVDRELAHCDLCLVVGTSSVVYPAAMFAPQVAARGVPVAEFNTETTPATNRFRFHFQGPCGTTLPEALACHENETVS
ERAP1 inh: human ERAP1 aminopeptidase inhibitors, primary screen, biochemical, single point, plate reader | Endoplasmic reticulum aminopeptidase 1 (Homo sapiens), Q9NZ08 | recombinant ERAP1, Leu-AMC fluorescence, 60 min | inhibition, % at 10.7 µM | actives 0.15% (n = 340,000) | AID 652197, 2013;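 active = mean replicate inhibition of at least 30%, or all replicates individually reaching that 30% level; inactive = mean below 30% and not every replicate reaching it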;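 also: 0% = neutral control wells and 100% = L-leucinethiol positive control wells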
CAL PDZ FP-1: untagged CAL PDZ binding inhibitors, primary screen, biochemical, fluorescence polarization, HTS; purified CAL PDZ, TMR-peptide fluorescence polarization, 1 h; inhibition, % at 24.9 µM; actives 0.92% (n = 300,000); AID 602252, 2012;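 active = mean inhibition of at least 30% with at least half of replicates also reaching 30%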;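 also: 0% = DMSO neutral control and 100% = excess unlabeled competitor peptide PRC23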
CAL PDZ FP-2: CAL PDZ peptide-binding inhibitors, primary screen, biochemical, fluorescence polarization, Cer-tagged CAL PDZ, HTS | purified CAL PDZ, TMR-peptide fluorescence polarization, 1 h | inhibition, % at 20 µM | actives 0.02% (n = 330,000);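 active = highest replicate inhibition of at least 40%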;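 also: plate controls were DMSO neutral control wells for no effect and unlabeled competitor peptide control wells for full effect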
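Material: tagged CAL PDZ protein CerCALP, purified; buffer or medium: sodium phosphate/NaCl buffer pH 7.4 with TCEP, IgG, Thesit; also added: fluorescent TMR peptide probe; schedule: 1 h incubation at room temperature before polarization reading; technique: fluorescence polarization from S- and P-plane intensities, G-factor corrected; control set: unlabelled peptide and DMSO controls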
The depositor's hits bear a star; ! = not active in a repeat.

Results for C[C@H]1CN([C@@H](C)CO)C(=O)c2c(c3ccccc3n2C)-c2ccccc2CO[C@@H]1CN(C)C(=O)c1cc(Cl)cc(Cl)c1 ?
S100A4 inh HTS: 2; DENV2 CPE: -2; SIRT5 block: 1; ERAP1 inh: -1

What do the screens show for `C[C@H]1CN([C@@H](C)CO)C(=O)c2cccc(NC(=O)C3CCCCC3)c2O[C@H]1CN(C)Cc1ccc2c(c1)OCO2`?
S100A4 inh HTS: -26; DENV2 CPE: 23*; SIRT5 block: 2; ERAP1 inh: 0

What do the screens show for `CNC(=O)C[C@H]1CC[C@H]2[C@H](COc3ccc(NC(=O)Nc4cccc(Cl)c4)cc3C(=O)N2C)O1`?
S100A4 inh HTS: 3; DENV2 CPE: -3; SIRT5 block: -4; ERAP1 inh: -1

Results for C[C@H](CO)N1C[C@H](C)[C@@H](CN(C)Cc2ccc(C(=O)O)cc2)Oc2c(NC(=O)Cc3ccccc3)cccc2C1=O ?
S100A4 inh HTS: -4; DENV2 CPE: 53*; SIRT5 block: 2; ERAP1 inh: 2; CAL PDZ FP-1: 2; CAL PDZ FP-2: -1

How did O=C(O)CCCN1C(=O)/C(=C/C=C/c2ccco2)SC1=S do in these assays?
S100A4 inh HTS: -26; DENV2 CPE: 8; SIRT5 block: 32*; ERAP1 inh: 12; CAL PDZ FP-1: -1; CAL PDZ FP-2: 0

How did COc1ccc(C(CNC(=O)C(CC(C)C)NS(=O)(=O)c2ccc(C)cc2)N2CCOCC2)cc1 (stereo unspecified) do in these assays?
S100A4 inh HTS: 11; DENV2 CPE: -2; SIRT5 block: 22*; ERAP1 inh: 2; CAL PDZ FP-1: -5; CAL PDZ FP-2: -2

What do the screens show for `CN1CCN(C(=O)c2ccc3c(c2)S(=O)(=O)c2ccccc2C3=O)CC1`?
S100A4 inh HTS: -2; DENV2 CPE: 63*; SIRT5 block: -3; ERAP1 inh: 0; CAL PDZ FP-1: 1; CAL PDZ FP-2: -1

How did Cc1ccc(S(=O)(=O)Nc2ccc3c(c2)CC(=O)N([C@H](C)CO)C[C@H](C)[C@@H](CN(C)Cc2ccc(Oc4ccccc4)cc2)O3)cc1 do in these assays?
S100A4 inh HTS: -27; DENV2 CPE: -25; SIRT5 block: 0; ERAP1 inh: 0

How did C[C@@H]1CN([C@@H](C)CO)C(=O)c2cc(NS(=O)(=O)c3ccc(F)cc3)ccc2O[C@@H](C)CCCCO[C@H]1CN(C)Cc1ccc(C(F)(F)F)cc1 do in these assays?
S100A4 inh HTS: -7; DENV2 CPE: 0; SIRT5 block: 28*; ERAP1 inh: 1

Results for CC(C)NC(=O)N1[C@H](CO)[C@@H]2c3ccccc3N(C(=O)Nc3ccc(F)cc3)C[C@@H]21 ?
S100A4 inh HTS: -18; DENV2 CPE: -10; SIRT5 block: 1; ERAP1 inh: -1

Results for CCCNC(=O)C[C@H]1CC[C@@H]2[C@H](COC[C@@H](O)CN2C(=O)c2ccccn2)O1 ?
S100A4 inh HTS: -3; DENV2 CPE: 89*!; SIRT5 block: 5; ERAP1 inh: 3

Results for COc1cccc(S(=O)(=O)N2CC[C@H]3[C@H](CO)Nc4ccc(C#Cc5ccccc5)cc4[C@H]32)c1 ?
S100A4 inh HTS: -1; DENV2 CPE: 31*; SIRT5 block: 2; ERAP1 inh: 1

What do the screens show for `C[C@@H]1CCCCO[C@H](CN(C)C(=O)c2ccccc2)[C@@H](C)CN([C@H](C)CO)C(=O)c2cc(NC(=O)C3CCCCC3)ccc2O1`?
S100A4 inh HTS: -5; DENV2 CPE: -3; SIRT5 block: 2; ERAP1 inh: 0

What do the screens show for `CN1C(=O)c2cc(NC(=O)NCc3ccccc3)ccc2OC[C@H]2O[C@H](CC(=O)NCC3CCCCC3)CC[C@@H]21`?
S100A4 inh HTS: -1; DENV2 CPE: 17; SIRT5 block: 0

Results for COCC(=O)Nc1ccc2c(c1)[C@@H]1C[C@H](CC(=O)NC3CCCCC3)O[C@H](CO)[C@@H]1O2 ?
S100A4 inh HTS: -3; DENV2 CPE: 56*; SIRT5 block: 1; ERAP1 inh: 0

How did CCOC(=O)N(C)C[C@@H]1OCc2ccccc2-c2c(n(C)c3ccccc23)C(=O)N([C@H](C)CO)C[C@@H]1C do in these assays?
S100A4 inh HTS: 7; DENV2 CPE: 1; SIRT5 block: 8; ERAP1 inh: -1

How did COc1ccc(NC(=O)c2ccc(CNS(=O)(=O)c3cccc(OC)c3)cc2)cc1 do in these assays?
CAL PDZ FP-1: 38*; CAL PDZ FP-2: -1

Results for COc1cc(S(=O)(=O)Nc2cccc(C(=O)O)c2)c(OC)cc1Cl ?
CAL PDZ FP-1: -2; CAL PDZ FP-2: -2

What do the screens show for `Cc1ccc(S(=O)(=O)N(C)C[C@@H]2Oc3cc(C#Cc4ccncc4)ccc3S(=O)(=O)N([C@@H](C)CO)C[C@@H]2C)cc1`?
S100A4 inh HTS: -32; DENV2 CPE: 3; SIRT5 block: 16*; ERAP1 inh: -1

What do the screens show for `COc1ccccc1S(=O)(=O)N[C@H]1CC[C@H](CC(=O)NCc2cc(F)cc(F)c2)O[C@H]1CO`?
S100A4 inh HTS: 64; DENV2 CPE: -16; SIRT5 block: 5; ERAP1 inh: -1

What do the screens show for `Cc1cc(C)cc(NC(=O)C2CCCN2C(=O)Oc2ccccc2)c1` (stereo unspecified)?
CAL PDZ FP-1: 0; CAL PDZ FP-2: 0

Results for CCN(CC)CCOC(=O)c1ccc(NC(=O)CSc2nnc(-c3cccs3)n2CC)cc1 ?
S100A4 inh HTS: 2; DENV2 CPE: 4; SIRT5 block: -3; ERAP1 inh: 4; CAL PDZ FP-1: 61*; CAL PDZ FP-2: -1

Results for Cc1ccc(C(=O)N/N=C/c2cccc(OC(=O)/C=C/c3ccco3)c2)cn1 ?
S100A4 inh HTS: -5; SIRT5 block: 24*; ERAP1 inh: 3; CAL PDZ FP-1: 7; CAL PDZ FP-2: -3

Results for Cc1c(NS(=O)(=O)c2ccc(Cl)c(C(=O)OC(C)C(=O)N3CCOCC3)c2)c(=O)n(-c2ccccc2)n1C (stereo unspecified) ?
S100A4 inh HTS: -2; DENV2 CPE: -5; SIRT5 block: -2; ERAP1 inh: 4; CAL PDZ FP-1: 1; CAL PDZ FP-2: 0

How did COc1ccc(S(=O)(=O)Nc2ccc3c(c2)C(=O)N([C@H](C)CO)C[C@H](C)[C@@H](CN(C)S(=O)(=O)c2ccc(Cl)cc2)OCCCC[C@H](C)O3)cc1 do in these assays?
S100A4 inh HTS: 0; DENV2 CPE: -2; SIRT5 block: 0; ERAP1 inh: 0

Bioassay records from PubChem.
